Measured values reported in ChEMBL document CHEMBL5058577, “EUbOPEN Chemogenomics Library 2 (Multiplex)” (2022).

Test system: HEK-293T
Test: Multiplex assay against HEK293T
Assay type: toxicity, cell-based
Conditions: human
In short: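 Cells were classed with CellPathfinder machine-learning gating, first as Hoechst high-intensity objects or normal cells, then (normal cells) as healthy, pyknosed or fragmented nuclei, and finally (pyknosed cells) as mitotic or apoptotic. Staining of live cells at seeding used Hoechst33342, BioTracker Green Microtubule Cytoskeleton Dye, MitoTracker Red and Annexin V Alexa Fluor 680, with imaging on a CQ1 microscope at 37°C and 5% CO2 after compound addition. Tubulin, mitochondrial-mass and membrane-permeability phenotypes are per cents of healthy-nucleus cells.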

[1] = 12 h, 1 µM, compound concentration 1 uM, replicate 1
[2] = 12 h, 1 µM, compound concentration 1 uM, replicate 2
[3] = 12 h, 10 µM, compound concentration 10 uM, replicate 1
[4] = 12 h, 10 µM, compound concentration 10 uM, replicate 2
[5] = 24 h, 1 µM, compound concentration 1 uM, replicate 1
[6] = 24 h, 1 µM, compound concentration 1 uM, replicate 2
[7] = 24 h, 10 µM, compound concentration 10 uM, replicate 1
[8] = 24 h, 10 µM, compound concentration 10 uM, replicate 2
[9] = 48 h, 1 µM, compound concentration 1 uM, replicate 1
[10] = 48 h, 1 µM, compound concentration 1 uM, replicate 2
[11] = 48 h, 10 µM, compound concentration 10 uM, replicate 1
[12] = 48 h, 10 µM, compound concentration 10 uM, replicate 2

Structure (SMILES): COc1cc(OC2CCN(C(C)=O)CC2)ccc1C(=O)N1CCC(N2C(=O)OCc3ccccc32)CC1
- Population Apoptotic (%) [1]: 28%
- Population Fragmented Nuclei (%) [1]: 5%
- Population Healthy Nuclei (%) [1]: 83%
- Population Hoechst High Intensity Objects (%) [1]: 7%
- Population Membrane Permeable-Phenotype (%) [1]: 0%
- Population Mitochondria Different-Phenotype (%) [1]: 37%
- Population Mitotic Cells (%) [1]: 71%
- Population Normal (%) [1]: 92%
- Population Pyknosed Nuclei (%) [1]: 11%
- Population Tubulin-Different-Phenotype (%) [1]: 26%
- Total Cell Count [1]: 477
- Population Apoptotic (%) [2]: 48%
- Population Healthy Nuclei (%) [2]: 76%
- Population Mitochondria Different-Phenotype (%) [2]: 59%
- Population Mitotic Cells (%) [2]: 51%
- Population Pyknosed Nuclei (%) [2]: 18%
- Population Tubulin-Different-Phenotype (%) [2]: 21%
- Total Cell Count [2]: 381
- Population Apoptotic (%) [3]: 40%
- Population Fragmented Nuclei (%) [3]: 9%
- Population Healthy Nuclei (%) [3]: 77%
- Population Hoechst High Intensity Objects (%) [3]: 8%
- Population Membrane Permeable-Phenotype (%) [3]: 0%
- Population Mitochondria Different-Phenotype (%) [3]: 57%
- Population Mitotic Cells (%) [3]: 60%
- Population Normal (%) [3]: 91%
- Population Pyknosed Nuclei (%) [3]: 13%
- Population Tubulin-Different-Phenotype (%) [3]: 47%
- Total Cell Count [3]: 436
- Population Apoptotic (%) [4]: 67%
- Population Fragmented Nuclei (%) [4]: 4%
- Population Healthy Nuclei (%) [4]: 80%
- Population Hoechst High Intensity Objects (%) [4]: 6%
- Population Mitochondria Different-Phenotype (%) [4]: 77%
- Population Mitotic Cells (%) [4]: 32%
- Population Normal (%) [4]: 93%
- Population Pyknosed Nuclei (%) [4]: 14%
- Population Tubulin-Different-Phenotype (%) [4]: 40%
- Total Cell Count [4]: 316
- Population Apoptotic (%) [5]: 28%
- Population Fragmented Nuclei (%) [5]: 9%
- Population Healthy Nuclei (%) [5]: 78%
- Population Hoechst High Intensity Objects (%) [5]: 4%
- Population Membrane Permeable-Phenotype (%) [5]: 2%
- Population Mitochondria Different-Phenotype (%) [5]: 25%
- Population Mitotic Cells (%) [5]: 71%
- Population Normal (%) [5]: 95%
- Population Pyknosed Nuclei (%) [5]: 11%
- Population Tubulin-Different-Phenotype (%) [5]: 17%
- Total Cell Count [5]: 598
- Population Apoptotic (%) [6]: 48%
- Population Fragmented Nuclei (%) [6]: 7%
- Population Healthy Nuclei (%) [6]: 80%
- Population Hoechst High Intensity Objects (%) [6]: 6%
- Population Membrane Permeable-Phenotype (%) [6]: 0%
- Population Mitochondria Different-Phenotype (%) [6]: 40%
- Population Mitotic Cells (%) [6]: 51%
- Population Normal (%) [6]: 93%
- Population Pyknosed Nuclei (%) [6]: 12%
- Population Tubulin-Different-Phenotype (%) [6]: 15%
- Total Cell Count [6]: 491
- Population Apoptotic (%) [7]: 31%
- Population Fragmented Nuclei (%) [7]: 8%
- Population Healthy Nuclei (%) [7]: 78%
- Population Hoechst High Intensity Objects (%) [7]: 3%
- Population Membrane Permeable-Phenotype (%) [7]: 0%
- Population Mitochondria Different-Phenotype (%) [7]: 44%
- Population Mitotic Cells (%) [7]: 68%
- Population Normal (%) [7]: 96%
- Population Pyknosed Nuclei (%) [7]: 13%
- Population Tubulin-Different-Phenotype (%) [7]: 36%
- Total Cell Count [7]: 523
- Population Apoptotic (%) [8]: 49%
- Population Fragmented Nuclei (%) [8]: 7%
- Population Hoechst High Intensity Objects (%) [8]: 4%
- Population Mitochondria Different-Phenotype (%) [8]: 58%
- Population Mitotic Cells (%) [8]: 50%
- Population Normal (%) [8]: 95%
- Population Pyknosed Nuclei (%) [8]: 14%
- Population Tubulin-Different-Phenotype (%) [8]: 29%
- Total Cell Count [8]: 393
- Population Apoptotic (%) [9]: 20%
- Population Fragmented Nuclei (%) [9]: 13%
- Population Healthy Nuclei (%) [9]: 78%
- Population Hoechst High Intensity Objects (%) [9]: 3%
- Population Membrane Permeable-Phenotype (%) [9]: 1%
- Population Mitochondria Different-Phenotype (%) [9]: 19%
- Population Mitotic Cells (%) [9]: 79%
- Population Normal (%) [9]: 96%
- Population Pyknosed Nuclei (%) [9]: 8%
- Population Tubulin-Different-Phenotype (%) [9]: 13%
- Total Cell Count [9]: 902
- Population Apoptotic (%) [10]: 33%
- Population Fragmented Nuclei (%) [10]: 11%
- Population Healthy Nuclei (%) [10]: 80%
- Population Hoechst High Intensity Objects (%) [10]: 2%
- Population Mitochondria Different-Phenotype (%) [10]: 23%
- Population Mitotic Cells (%) [10]: 66%
- Population Normal (%) [10]: 97%
- Population Pyknosed Nuclei (%) [10]: 7%
- Population Tubulin-Different-Phenotype (%) [10]: 12%
- Total Cell Count [10]: 655
- Population Apoptotic (%) [11]: 36%
- Population Fragmented Nuclei (%) [11]: 13%
- Population Healthy Nuclei (%) [11]: 78%
- Population Hoechst High Intensity Objects (%) [11]: 4%
- Population Membrane Permeable-Phenotype (%) [11]: 0%
- Population Mitochondria Different-Phenotype (%) [11]: 30%
- Population Mitotic Cells (%) [11]: 63%
- Population Normal (%) [11]: 95%
- Population Pyknosed Nuclei (%) [11]: 8%
- Population Tubulin-Different-Phenotype (%) [11]: 21%
- Total Cell Count [11]: 813
- Population Fragmented Nuclei (%) [12]: 12%
- Population Healthy Nuclei (%) [12]: 80%
- Population Hoechst High Intensity Objects (%) [12]: 3%
- Population Mitochondria Different-Phenotype (%) [12]: 39%
- Population Normal (%) [12]: 96%
- Population Pyknosed Nuclei (%) [12]: 7%
- Population Tubulin-Different-Phenotype (%) [12]: 16%
- Total Cell Count [12]: 625
